The target of test [1] is T1, M-phase inducer phosphatase 3 (Homo sapiens, UniProt P30307).
T1 sequence (P30307 whole entry): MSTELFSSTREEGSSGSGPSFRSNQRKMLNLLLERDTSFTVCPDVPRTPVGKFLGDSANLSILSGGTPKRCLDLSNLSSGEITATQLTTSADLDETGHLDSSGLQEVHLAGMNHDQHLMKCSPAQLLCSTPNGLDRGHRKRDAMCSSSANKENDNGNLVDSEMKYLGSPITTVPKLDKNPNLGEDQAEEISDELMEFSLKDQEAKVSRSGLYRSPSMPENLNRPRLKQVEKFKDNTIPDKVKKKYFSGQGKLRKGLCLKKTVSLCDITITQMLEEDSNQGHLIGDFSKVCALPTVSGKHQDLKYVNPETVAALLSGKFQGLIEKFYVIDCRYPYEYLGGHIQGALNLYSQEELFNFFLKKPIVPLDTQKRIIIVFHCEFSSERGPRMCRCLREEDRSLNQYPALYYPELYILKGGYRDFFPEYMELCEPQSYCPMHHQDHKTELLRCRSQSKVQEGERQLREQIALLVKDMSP
Kind of test: Inhibitory activity against recombinant CDC25C. In a few lines: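 Recombinant maltose binding protein (MBP)-CDC25C fusion enzyme, with 3-O-methylfluorescein phosphate (OMFP) as substrate. IC50 given as mean ± SEM from at least two, usually three, independent experiments.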

The test system of a further test is MIA PaCa-2. Kind of test: Antiproliferative activity against human pancreatic carcinoma Mia PaCa2 cell line by colorimetric assay. The format is functional, cell-based. A digest of the protocol:
(§1)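 WST1 tetrazolium salt cleavage by mitochondrial dehydrogenases in viable cells, colorimetric read-out. IC50 given as mean ± SEM from at least two experiments, with four or eight determinations per tested concentration.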

A further test has as its system DU-145. Kind of test: Antiproliferative activity against human androgen-independent prostate carcinoma DU145 cell line by colorimetric assay. The format is functional, cell-based. A digest of the protocol: as §1

Structures are written as SMILES.

As usually defined, the IC50 is the concentration at which inhibition is half-maximal. In the case of `CCc1nc2c(o1)C(O)=C/C(=N\CCN(C)C)C2=O`, the IC50 stood at 130 nM in test [1], 440 nM in the test with MIA PaCa-2 and 220 nM in the test with DU-145.

With `CN(C)CC/N=C1\C=C(O)c2oc(-c3ccccc3)nc2C1=O`, the values for the IC50 (in test [1]; in the test with MIA PaCa-2; in the test with DU-145) were 230 nM, 150 nM and 210 nM, respectively.

For `CN(C)CC/N=C1\C=C(O)c2cn(C)cc2C1=O`, the IC50 in test [1] was found to be 81000 nM.

As to `CN(C)CC/N=C1\C=C(O)c2[nH]c(-c3ccccc3)nc2C1=O`, the IC50 in test [1] was 17000 nM; with MIA PaCa-2, 12000 nM; in the test on DU-145 it was more than 10000 nM.

Regarding `CN(C)CC/N=C1\C=C(O)c2nc(-c3ccccc3)oc2C1=O`, the IC50 in test [1] amounted to 230 nM; with MIA PaCa-2 it was 150 nM; in the test on DU-145, 210 nM.

In the case of `CN(C)CC/N=C1\C=C(O)c2nn(-c3ccccc3)cc2C1=O`, the IC50 in test [1] came out at 12000 nM.

`O=C1C(Cl)=C(NCCN2CCOCC2)C(=O)c2ncccc21`: the IC50 in the test on MIA PaCa-2 was determined as 2500 nM; in the test with DU-145 it was 2300 nM.

For `Cc1nc2c(s1)C(O)=C/C(=N\CCN(C)C)C2=O`, the IC50 in test [1] came out at 150 nM; with MIA PaCa-2 it was 180 nM; with DU-145, 110 nM.

As to `CN(C)CC/N=C1\C=C(O)c2cn(-c3ccccc3)nc2C1=O`, the IC50 in test [1] is 12000 nM.

For the compound `CCc1nc2c(o1)C(=O)C(NCCN(C)C)=CC2=O`, the IC50 in test [1] amounted to 130 nM; in the test on MIA PaCa-2, 440 nM; in the test with DU-145, 220 nM.

For the compound `CCc1nc2c([nH]1)C(=O)/C(=N/CCN(C)C)C=C2O`, the IC50 in test [1] was 12000 nM; in the test on MIA PaCa-2, 18000 nM; in the test on DU-145, more than 10000 nM.

Turning to `CC1=CC(=O)c2ccccc2C1=O` [MENADIONE], the figures for the IC50 with MIA PaCa-2 and with DU-145 were 6200 nM and 11000 nM, respectively.

The values are drawn from ChEMBL document CHEMBL1148551, “Synthesis and biological evaluation of novel heterocyclic quinones as inhibitors of the dual specificity protein phosphatase CDC25C” (Bioorg Med Chem Lett, 2006).
